Results from different studies.
Lines come from different studies, so protocols differ. pIC50: −log10 of the molar value.
Effect on: cell growth or viability

SMILES	cell line	method	tested at	time	measurement	value
COc1cc(OC)c2c(=O)cc(-c3ccccc3)oc2c1-c1c(OC)cc(OC)c2c(=O)cc(-c3ccccc3)oc12	HS27	MTT	–	24 h	pIC50	< 3.70
C=CC(=O)N1CCC[C@@H](n2nc(-c3ccc(Oc4ccccc4)cc3)c3c(N)ncnc32)C1	OCI-Ly3	ATP luminescence	–	72 h	GI50	19.3 µM
Fc1cccc(Cl)c1-c1nc2ccccc2[nH]1	MDA-MB-231	MTT	–	48 h	pIC50	4.16
COc1cc(OC)c2c(=O)cc(-c3ccc(Br)cc3)oc2c1-c1c(OC)cc(OC)c2c(=O)cc(-c3ccc(Br)cc3)oc12	HS27	MTT	–	24 h	pIC50	< 3.70
COc1cc2c(cc1OS(N)(=O)=O)CCN(Cc1cccc(OC(C)C)c1)C2	MDA-MB-231	WST-1	–	96 h	GI50	4.65 µM
O=C1CCCCC1=C1Sc2nc3ccc(S(=O)(=O)N4CCCC4)cc3nc2S1	MDA-MB-231	MTT	25 µM	24 h	viability	23.4%
Cc1ccc2nc(-c3cccnc3)[nH]c2c1	MDA-MB-231	MTT	–	48 h	pIC50	4.05
C[C@]12CC[C@H](O)CC1=CC[C@@H]1[C@@H]2CC[C@]2(C)C(c3cccnc3)=CC[C@@H]12	CWR22Rv1	MTT	–	–	GI50	11.5 µM
CSc1ccc(-c2nc3ccccc3[nH]2)cc1	MDA-MB-231	MTT	–	48 h	pIC50	4.44
COc1cc(OC)c2c(=O)cc(-c3ccc(N(C)C)cc3)oc2c1	HS27	MTT	–	24 h	pIC50	< 3.70
Cc1ccc2nc(-c3ccc([N+](=O)[O-])cc3)n(Cc3ccccc3Cl)c2c1	MDA-MB-231	MTT	–	–	pIC50	4.55
COc1cccc2c1C(=O)c1c(O)c3c(c(O)c1C2=O)C[C@@](O)(C(=O)CO)C[C@@H]3O[C@H]1C[C@H](N)[C@H](O)[C@H](C)O1	MDA-MB-231	MTT	50 µM	24 h	viability	11.8%
COc1cc2c(cc1O)CCN(Cc1cc(OC)c(OC)c(OC)c1)C2	MDA-MB-231	WST-1	–	96 h	GI50	0.62 µM
Cc1ccc2nc(-c3ccc(N(C)C)cc3)[nH]c2c1	MDA-MB-231	MTT	–	48 h	pIC50	4.50
COc1cc2c(cc1O)CCN(C(=O)c1cc(OC)c(OC)c(OC)c1)C2	MDA-MB-231	WST-1	–	96 h	GI50	0.733 µM
COc1cc(OC)c2c(=O)cc(-c3ccc(Br)cc3)oc2c1	HS27	MTT	–	24 h	pIC50	< 3.70
COc1ccc(CN2CCc3cc(OS(N)(=O)=O)c(OC)cc3C2)cc1OC	MDA-MB-231	WST-1	–	96 h	GI50	3.15 µM
CCOC(=O)C(C(C)=O)=C1Sc2nc3ccc(S(=O)(=O)N4CCCC4)cc3nc2S1	MDA-MB-231	MTT	3.125 µM	24 h	viability	49.2%
C=CCn1c(-c2ccc(Cl)cc2)nc2ccc(C)cc21	MDA-MB-231	MTT	–	–	pIC50	4.52
COc1cc2c(cc1OS(N)(=O)=O)CCN(C(=O)c1cc(OC)c(OC)c(OC)c1)C2	MDA-MB-231	WST-1	–	96 h	GI50	1.72 µM
